In ChEMBL document CHEMBL4819034, “Tricyclic-Carbocyclic RORγt Inverse Agonists-Discovery of BMS-986313” (J Med Chem, 2021):

Columns and labels:
[1] = Half life in rat liver microsomes; type: ADME, Microsome
How it was run: (§1)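 Liver microsome half-life (min) measured in human, mouse, rat, dog and cyno liver microsomes.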

[2] = Half life in dog liver microsomes; type: ADME, Canis lupus familiaris, Microsome; how it was run: as §1
[3] = Metabolic stability in human liver microsomes assessed as parent compound remaining; type: ADME, Microsome
How it was run: (§2)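 Test compound at 0.5 μM initial concentration incubated with human, mouse or rat liver microsomes (protein 1 mg/mL). Metabolic stability reported as percent of parent compound remaining after incubation.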

[4] = Metabolic stability in mouse liver microsomes assessed as parent compound remaining; type: ADME, Microsome; how it was run: as §2
[5] = Metabolic stability in rat liver microsomes assessed as parent compound remaining; type: ADME, Microsome; how it was run: as §2
[6] = target: T1, Nuclear receptor ROR-gamma (Homo sapiens, UniProt P51449); experiment: Inverse agonist activity at recombinant full-length human Gal4-fused RORgammat expressed in human Jurkat cells incubated for 18 hrs by steady-glo luciferase reporter gene assay; type: cell-based
T1 sequence (P51449 whole entry): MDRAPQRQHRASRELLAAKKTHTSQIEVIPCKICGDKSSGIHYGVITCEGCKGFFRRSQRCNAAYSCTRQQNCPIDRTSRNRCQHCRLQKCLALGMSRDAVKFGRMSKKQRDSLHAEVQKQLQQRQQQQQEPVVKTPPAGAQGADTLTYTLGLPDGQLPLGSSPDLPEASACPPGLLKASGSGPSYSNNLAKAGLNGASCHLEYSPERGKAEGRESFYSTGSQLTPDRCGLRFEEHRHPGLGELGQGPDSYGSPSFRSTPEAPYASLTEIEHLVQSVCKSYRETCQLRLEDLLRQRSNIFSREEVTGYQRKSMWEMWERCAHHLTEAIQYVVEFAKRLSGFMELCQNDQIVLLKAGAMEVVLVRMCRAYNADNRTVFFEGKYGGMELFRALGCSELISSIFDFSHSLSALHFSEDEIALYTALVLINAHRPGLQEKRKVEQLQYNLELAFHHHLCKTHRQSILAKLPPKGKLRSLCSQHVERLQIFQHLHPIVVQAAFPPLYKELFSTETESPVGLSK

[7] = target: T1, Nuclear receptor ROR-gamma; experiment: Inverse agonist activity at RORgammat in CD3 and CD28-stimulated human whole blood assessed as suppression of IL17 preincubated for 1 hr followed by CD3 and CD28 stimulation measured after 20 hrs by AlphaLISA method; type: tissue-based
[8] = Half life in human liver microsomes; type: ADME, Microsome; how it was run: as §1
[9] = Half life in mouse liver microsomes; type: ADME, Microsome; how it was run: as §1
[10] = Half life in cynomolgus monkey liver microsomes; type: ADME, Macaca fascicularis, Microsome; how it was run: as §1
[11] = Permeability across apical to basolateral membrane in human Caco-2 cells; type: ADME, cell-based; conditions: read-out: permeability
How it was run: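 Caco-2 monolayer permeability, apical-to-basolateral direction (Pc, nm/s). An efflux ratio is also reported.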

| Compound | Stabilty [3] [%] | Stabilty [4] [%] | Stabilty [5] [%] | other results |
| --- | --- | --- | --- | --- |
| CC(C)(O)CNC(=O)[C@@H]1CC[C@@]2(S(=O)(=O)c3ccc(F)cc3)c3ccc(C(F)(C(F)(F)F)C(F)(F)F)cc3CC[C@@H]12 |  |  |  | half-life [1]: 18 min; half-life [2]: 27 min |
| CC(C)(O)CC(=O)N[C@@H]1CC[C@@]2(S(=O)(=O)c3ccc(F)cc3)c3ccc(C(F)(C(F)(F)F)C(F)(F)F)cc3CC[C@@H]12 | 97 | 86 | 90 |  |
| CC(C)(N)CC(=O)N[C@@H]1CC[C@@]2(S(=O)(=O)c3ccc(F)cc3)c3ccc(C(F)(C(F)(F)F)C(F)(F)F)cc3CC[C@@H]12 | 98 | 85 | 89 |  |
| O=C(N[C@@H]1CC[C@@]2(S(=O)(=O)c3ccc(F)cc3)c3ccc(C(F)(C(F)(F)F)C(F)(F)F)cc3CC[C@@H]12)C1(O)CCCCC1 | 50 | 56 | 22 |  |
| CC(=O)N1CCC(C(=O)N[C@@H]2CC[C@@]3(S(=O)(=O)c4ccc(F)cc4)c4ccc(C(F)(C(F)(F)F)C(F)(F)F)cc4CC[C@@H]23)CC1 | 61 | 67 | 100 |  |
| CN(C(=O)C(C)(C)O)[C@@H]1CC[C@@]2(S(=O)(=O)c3ccc(F)cc3)c3ccc(C(F)(C(F)(F)F)C(F)(F)F)cc3CC[C@@H]12 |  |  |  | EC50 [6]: 45 nM; EC50 [7]: 2730 nM |
| O=C(NCCO)N[C@@H]1CC[C@@]2(S(=O)(=O)c3ccc(F)cc3)c3ccc(C(F)(C(F)(F)F)C(F)(F)F)cc3CC[C@@H]12 | 97 | 93 | 41 |  |
| O=C(CO)N[C@@H]1CC[C@@]2(S(=O)(=O)c3ccc(F)cc3)c3ccc(C(F)(C(F)(F)F)C(F)(F)F)cc3CC[C@@H]12 | 82 | 65 | 34 |  |
| CC(C)(N)C(=O)N[C@@H]1CC[C@@]2(S(=O)(=O)c3ccc(F)cc3)c3ccc(C(F)(C(F)(F)F)C(F)(F)F)cc3CC[C@@H]12 | 80 | 100 | 100 | EC50 [6]: 30 nM; EC50 [7]: 164 nM |
| CC(C)(C(=O)N[C@@H]1CC[C@@]2(S(=O)(=O)c3ccc(F)cc3)c3ccc(C(F)(C(F)(F)F)C(F)(F)F)cc3CC[C@@H]12)N1CCNCC1 | 74 | 78 | 97 | EC50 [6]: 63 nM |
| CC(C)(C(=O)N[C@@H]1CC[C@@]2(S(=O)(=O)c3ccc(F)cc3)c3ccc(C(F)(C(F)(F)F)C(F)(F)F)cc3CC[C@@H]12)N1CCOCC1 | 0.3 | 0.3 | 0.4 |  |
| O=C(N[C@@H]1CC[C@@]2(S(=O)(=O)c3ccc(F)cc3)c3ccc(C(F)(C(F)(F)F)C(F)(F)F)cc3CC[C@@H]12)C1(O)CCNCC1 | 100 | 88 | 83 |  |
| O=C(N[C@@H]1CC[C@@]2(S(=O)(=O)c3ccc(F)cc3)c3ccc(C(F)(C(F)(F)F)C(F)(F)F)cc3CC[C@@H]12)C1(O)CCOCC1 | 100 | 75 | 66 |  |
| CC(=O)N[C@@H]1CC[C@@]2(S(=O)(=O)c3ccc(F)cc3)c3ccc(C(F)(C(F)(F)F)C(F)(F)F)cc3CC[C@@H]12 |  | 90 | 100 |  |
| C[C@@H](O)C(=O)N[C@@H]1CC[C@@]2(S(=O)(=O)c3ccc(F)cc3)c3ccc(C(F)(C(F)(F)F)C(F)(F)F)cc3CC[C@@H]12 | 71 | 70 | 14 |  |
| CC(C)(O)CNC(=O)N[C@@H]1CC[C@@]2(S(=O)(=O)c3ccc(F)cc3)c3ccc(C(F)(C(F)(F)F)C(F)(F)F)cc3CC[C@@H]12 | 54 |  | 42 |  |
| CS(=O)(=O)N[C@@H]1CC[C@@]2(S(=O)(=O)c3ccc(F)cc3)c3ccc(C(F)(C(F)(F)F)C(F)(F)F)cc3CC[C@@H]12 |  |  |  | EC50 [6]: 7.3 nM; EC50 [7]: 157 nM |
| CNC(=O)N[C@@H]1CC[C@@]2(S(=O)(=O)c3ccc(F)cc3)c3ccc(C(F)(C(F)(F)F)C(F)(F)F)cc3CC[C@@H]12 | 40 | 32 | 10 |  |
| CC(=O)NCC(=O)N[C@@H]1CC[C@@]2(S(=O)(=O)c3ccc(F)cc3)c3ccc(C(F)(C(F)(F)F)C(F)(F)F)cc3CC[C@@H]12 | 100 | 93 | 10 |  |
| [2H]C([2H])([2H])N1C(=O)C(O)CC1C(=O)N[C@@H]1CC[C@@]2(S(=O)(=O)c3ccc(F)cc3)c3ccc(C(F)(C(F)(F)F)C(F)(F)F)cc3CC[C@@H]12 (single isomer, unassigned) | 99 | 100 | 100 | EC50 [6]: 12.3 nM; EC50 [7]: 134 nM |
| [2H]C([2H])([2H])N1C(=O)C(F)CC1C(=O)N[C@@H]1CC[C@@]2(S(=O)(=O)c3ccc(F)cc3)c3ccc(C(F)(C(F)(F)F)C(F)(F)F)cc3CC[C@@H]12 (single isomer, unassigned) | 100 | 86 | 100 | half-life [8]: 46 min; half-life [9]: 38 min; half-life [1]: 56 min; half-life [2]: 120 min; half-life [10]: 24 min; Papp A→B [11]: 9.2 ×10⁻⁶ cm/s |
